Assay [1] in a line: Cytotoxicity against human HL7702 cells by MTT assay. Type of assay: cell-based. To be noted: L02. The gist of the method: (§1)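 MTT viability read-out, run in parallel on human HepG2 (hepatocellular carcinoma), MCF-7 and MDA-MB-231 (breast adenocarcinoma) cancer lines and HL-7702 normal human hepatic cells. Paclitaxel was the positive control, and results are expressed as IC50.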

Another assay relates to HepG2. Briefly: Cytotoxicity against human HepG2 cells by MTT assay. Type of assay: functional, cell-based. Summed up:
as §1

Another assay concerns MDA-MB-231. Kind of assay: Cytotoxicity against human MDA-MB-231 cells by MTT assay. Type of assay: functional, cell-based. Summed up:
as §1

A further assay relates to MCF7. Kind of assay: Cytotoxicity against human MCF7 cells by MTT assay. Type of assay: functional, cell-based. The gist of the method:
as §1

The subject of the next assay is RAW264.7. Briefly: Anti-inflammatory activity in mouse RAW264.7 cells assessed as inhibition of IFN-gamma plus LPS-induced NO production. The assay is classed as functional, cell-based. Summed up: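 Murine macrophage RAW264.7 cells stimulated with IFN-γ plus LPS; NO output quantified as nitrite in the medium. Indomethacin served as positive control, and results are expressed as IC50.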

Each structure is given as a SMILES string.

Regarding `O=c1c2cc(O)c(O)cc2oc2cc(O)cc(O)c12`, the half-inhibitory concentration (IC50) in assay [1] is above 10 µM; in the assay with HepG2, above 10 µM; in the assay on MDA-MB-231, above 10 µM; with MCF7 it was above 10 µM; in the assay with RAW264.7 it was 43 µM.

Turning to `CC(C)=CCc1c(O)cc2oc3cc(O)c(O)c(CC=C(C)C)c3c(=O)c2c1O`, the half-inhibitory concentration (IC50) was above 10 µM in assay [1]; above 10 µM in the assay on HepG2; 6.6 µM in the assay with MDA-MB-231; above 10 µM in the assay with MCF7; above 50 µM in the assay with RAW264.7.

As to `CC(C)=CC[C@H]1C[C@@]23C[C@H](CC=C(C)C)C(C)(C)[C@@](CC=C(C)C)(C(=O)C(OC(=O)c4ccc(O)c(O)c4)=C2OC1(C)C)C3=O`, the IC50 was above 10 µM in assay [1]; above 10 µM in the assay with HepG2; above 10 µM in the assay with MDA-MB-231; above 10 µM in the assay with MCF7; 39.1 µM in the assay on RAW264.7.

As to `C=C(C)C(O)C[C@H](C[C@]12C[C@@H](CC=C(C)C)C(C)(C)[C@](CC=C(C)C)(C1=O)c1oc3cc(O)c(O)cc3c(=O)c1C2=O)C(=C)C` (stereo not given in full), the IC50 in assay [1] was above 10 µM; with HepG2, above 10 µM; with MDA-MB-231, above 10 µM; in the assay on MCF7, above 10 µM; in the assay with RAW264.7 it was 12.9 µM.

For `C=C(C)C(CC=C(C)C)C[C@@]12C[C@@H](C[C@H](O)C(C)(C)OC)C(C)(C)[C@@](CC=C(C)C)(C(=O)C(C(=O)c3ccc(O)c(O)c3)=C1O)C2=O` (stereo not given in full), the IC50 was above 10 µM in assay [1]; above 10 µM with HepG2; above 10 µM in the assay on MDA-MB-231; above 10 µM in the assay on MCF7; 24.9 µM in the assay on RAW264.7.

As to `C=C(C)C(C[C@@H](O)C(=C)C)C[C@@]12C[C@@H](CC=C(C)C)C(C)(C)[C@@](CC=C(C)C)(C(=O)C(C(=O)c3ccc(O)c(O)c3)=C1O)C2=O` (stereo not given in full), the IC50 in assay [1] was above 10 µM; with HepG2, above 10 µM; in the assay with MDA-MB-231 it was above 10 µM; with MCF7, above 10 µM; with RAW264.7 it was 19.1 µM.

In the case of `C=C(C)C(C[C@H](O)C(=C)C)C[C@@]12C[C@@H](CC=C(C)C)C(C)(C)[C@@](CC=C(C)C)(C(=O)C(C(=O)c3ccc(O)c(O)c3)=C1O)C2=O` (stereo not given in full), the IC50 is above 10 µM in assay [1]; above 10 µM in the assay with HepG2; above 10 µM in the assay on MDA-MB-231; above 10 µM in the assay with MCF7; 29.1 µM with RAW264.7.

For `CC(C)=CCc1cc(O)c(O)c2oc3cc4c(c(O)c3c(=O)c12)C=CC(C)(C)O4`, the IC50 in assay [1] is above 10 µM; with HepG2, above 10 µM; in the assay on MDA-MB-231 it was above 10 µM; in the assay on MCF7, above 10 µM; in the assay on RAW264.7, above 50 µM.

As to `C=C(C)C(CC=C(C)C)C[C@@]12C[C@H]3[C@@H](C=C(C)C)[C@@](C(=O)c4ccc(O)c(O)c4)(C1=O)C(=O)[C@@](CC=C(C)C)(C2=O)C3(C)C` (stereo not given in full), the concentration for half-maximal inhibition (IC50) was above 10 µM in assay [1]; above 10 µM with HepG2; 9.1 µM in the assay with MDA-MB-231; above 10 µM in the assay on MCF7; above 50 µM in the assay on RAW264.7.

For `CC1(C)C=Cc2c(cc3oc4ccc(O)cc4c(=O)c3c2O)O1`, the 50% inhibitory concentration (IC50) in assay [1] is 6.6 µM; in the assay with HepG2, above 10 µM; in the assay on MDA-MB-231 it was 6.1 µM; in the assay with MCF7 it was above 10 µM; in the assay with RAW264.7, above 50 µM.

For `C=C(C)C(CC=C(C)C)C[C@]12C[C@H](CC=C(C)C)C(C)(C)[C@](CC=C(C)C)(C(=O)c3c1oc1cc(O)c(O)cc1c3=O)C2=O` (stereo not given in full), the IC50 in assay [1] is above 10 µM; with HepG2, above 10 µM; with MDA-MB-231, above 10 µM; with MCF7, above 10 µM; in the assay on RAW264.7, 17 µM.

As for `CC1=C[C@H]2c3c(c(O)c(O)c4oc5cc(O)cc(O)c5c(=O)c34)[C@H](c3cc(O)c(O)c4oc5cc(O)cc(O)c5c(=O)c34)[C@H]2C(C)(C)C1`, the IC50 in assay [1] is above 10 µM; in the assay with HepG2, above 10 µM; in the assay with MDA-MB-231 it was above 10 µM; with MCF7, above 10 µM; with RAW264.7, 41.9 µM.

For the compound `CC(C)=CCc1c(O)cc(O)c2oc3cc(O)cc(O)c3c(=O)c12`, the IC50 in assay [1] is above 10 µM; in the assay with HepG2, above 10 µM; with MDA-MB-231, above 10 µM; in the assay on MCF7, above 10 µM; with RAW264.7, 6.4 µM.

As for `CC1(C)Oc2cc3oc4ccc(O)cc4c(=O)c3c(O)c2CC1O` (stereo not given), the IC50 in assay [1] was above 10 µM; in the assay with HepG2, above 10 µM; in the assay on MDA-MB-231, above 10 µM; in the assay on MCF7, above 10 µM; with RAW264.7, 15.9 µM.

For the compound `CC(C)=CCc1c(O)cc2oc3ccc(O)cc3c(=O)c2c1O`, the IC50 in assay [1] was above 10 µM; in the assay on HepG2, above 10 µM; in the assay with MDA-MB-231 it was above 10 µM; with MCF7 it was above 10 µM; in the assay with RAW264.7, 21.3 µM.

Consider `CC(C)=CC[C@H]1C[C@@]23C[C@@H](CC=C(C)C)C(C)(C)[C@@](CC=C(C)C)(C(=O)C(C(=O)c4ccc(O)c(O)c4)=C2OC1(C)C)C3=O` [CAMBOGIN], for which the IC50 in assay [1] is 9.3 µM; in the assay with HepG2, 7.3 µM; in the assay with MDA-MB-231, 5.7 µM; in the assay with MCF7, 4.8 µM; in the assay with RAW264.7, 19.2 µM.

With `C=C(C)C(O)C[C@H](C[C@@]12C[C@@H](CC=C(C)C)C(C)(C)[C@@](CC=C(C)C)(C(=O)C(C(=O)c3ccc(O)c(O)c3)=C1O)C2=O)C(=C)C` (stereo not given in full) [GARCIMULTIFLORONE E], the IC50 was above 10 µM in assay [1]; above 10 µM in the assay with HepG2; above 10 µM with MDA-MB-231; 9.8 µM in the assay on MCF7; 1.1 µM in the assay on RAW264.7.

Regarding `C=C(C)[C@@H]1C[C@]23C[C@H](CC=C(C)C)C(C)(C)[C@](CC=C(C)C)(C(=O)C(C(=O)c4ccc(O)c(O)c4)=C2O[C@H]1C=C(C)C)C3=O` [GARCINIALIPTONE B], the concentration for half-maximal inhibition (IC50) in assay [1] was above 10 µM; in the assay on HepG2, above 10 µM; in the assay with MDA-MB-231, above 10 µM; with MCF7, above 10 µM; in the assay on RAW264.7, 21.3 µM.

On to `C=C(C)[C@H](CC=C(C)C)C[C@@]12C[C@@H](CC=C(C)C)C(C)(C)[C@@](CC=C(C)C)(C(=O)C(C(=O)c3ccc(O)c(O)c3)=C1O)C2=O` [GUTTIFERONE F], for which the IC50 in assay [1] is 9.6 µM; in the assay with HepG2 it was above 10 µM; in the assay with MDA-MB-231, 7.9 µM; with MCF7, above 10 µM; in the assay on RAW264.7, 14.1 µM.

Take `CC1(C)CCc2c(c(O)cc3oc4cc(O)cc(O)c4c(=O)c23)O1` [HYPERXANTHONE E]: the IC50 in assay [1] is above 10 µM; in the assay with HepG2 it was above 10 µM; in the assay with MDA-MB-231 it was above 10 µM; with MCF7 it was above 10 µM; with RAW264.7 it was 4 µM.

For the compound `COc1ccc2c(c1)c(CC(=O)O)c(C)n2C(=O)c1ccc(Cl)cc1` [INDOMETHACIN], the half-inhibitory concentration (IC50) with RAW264.7 turned out to be 3.9 µM.

`CC(=O)O[C@H]1C(=O)[C@@]2(C)[C@H]([C@H](OC(=O)c3ccccc3)[C@]3(O)C[C@H](OC(=O)[C@H](O)[C@@H](NC(=O)c4ccccc4)c4ccccc4)C(C)=C1C3(C)C)[C@]1(OC(C)=O)CO[C@@H]1C[C@@H]2O` [PACLITAXEL]: the IC50 in assay [1] stood at 1.1 µM; in the assay on HepG2 it was 0.0046 µM; with MDA-MB-231, 0.0082 µM; in the assay with MCF7 it was 0.0015 µM.

In the case of `CC1(C)C=Cc2c(c(O)cc3oc4cc(O)cc(O)c4c(=O)c23)O1` [TOXYLOXANTHONE B], the IC50 is above 10 µM in assay [1]; above 10 µM in the assay with HepG2; above 10 µM in the assay on MDA-MB-231; above 10 µM in the assay with MCF7; above 50 µM with RAW264.7.

The values above are taken from ChEMBL document CHEMBL3352143, “Cytotoxic and anti-inflammatory prenylated benzoylphloroglucinols and xanthones from the twigs of Garcinia esculenta” (J Nat Prod, 2014).
